# The source made the active and inactive calls. The calls are words filed in the database; no cut-off is given here.
# Molecular target: Estrogen receptor beta (Homo sapiens) (UniProt Q92731)
# Assay: Displacement of [2,4,6,7-3H]estradiol from human recombinant ERbeta receptor
# Procedure, shortened: (§1)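 Recombinant human ERα or ERβ (1.5 nM) with 15 nM [3H]-17β-estradiol and diluted compounds in pH 7.5 Tris buffer with 10% glycerol, 2 mM DTT, 1 mg/mL BSA; overnight at 4 °C. Bound ligand captured on hydroxylapatite, washed thrice (ERα: Tris/KCl/EDTA/EGTA; ERβ: Tris only), ethanol-extracted, radioactivity counted.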
# Estrogen receptor beta (Homo sapiens), sequence (Q92731 whole entry): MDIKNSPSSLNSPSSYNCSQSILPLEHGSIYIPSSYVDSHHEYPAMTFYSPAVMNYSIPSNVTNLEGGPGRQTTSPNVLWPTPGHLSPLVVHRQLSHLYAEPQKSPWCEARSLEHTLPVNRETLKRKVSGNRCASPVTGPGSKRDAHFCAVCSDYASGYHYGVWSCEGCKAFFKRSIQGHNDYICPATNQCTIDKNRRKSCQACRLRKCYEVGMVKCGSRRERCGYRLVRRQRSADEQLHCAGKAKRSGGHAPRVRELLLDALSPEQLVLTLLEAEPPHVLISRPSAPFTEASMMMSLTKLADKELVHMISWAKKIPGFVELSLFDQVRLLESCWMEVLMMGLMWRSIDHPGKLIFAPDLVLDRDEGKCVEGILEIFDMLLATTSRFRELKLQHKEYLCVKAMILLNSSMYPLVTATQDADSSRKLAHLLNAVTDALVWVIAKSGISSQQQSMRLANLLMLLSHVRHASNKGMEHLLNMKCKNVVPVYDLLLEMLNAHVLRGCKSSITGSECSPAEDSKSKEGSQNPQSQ
row,SMILES,Activity [%]
1,CC(=O)Oc1ccc(C(=O)O[C@H]2CC(C)=CC[C@@]3(C)CC[C@@](O)(C(C)C)[C@H]23)cc1,< 1

# Molecular target: T1, Estrogen receptor (Homo sapiens) (UniProt P03372)
# T1 sequence (whole entry): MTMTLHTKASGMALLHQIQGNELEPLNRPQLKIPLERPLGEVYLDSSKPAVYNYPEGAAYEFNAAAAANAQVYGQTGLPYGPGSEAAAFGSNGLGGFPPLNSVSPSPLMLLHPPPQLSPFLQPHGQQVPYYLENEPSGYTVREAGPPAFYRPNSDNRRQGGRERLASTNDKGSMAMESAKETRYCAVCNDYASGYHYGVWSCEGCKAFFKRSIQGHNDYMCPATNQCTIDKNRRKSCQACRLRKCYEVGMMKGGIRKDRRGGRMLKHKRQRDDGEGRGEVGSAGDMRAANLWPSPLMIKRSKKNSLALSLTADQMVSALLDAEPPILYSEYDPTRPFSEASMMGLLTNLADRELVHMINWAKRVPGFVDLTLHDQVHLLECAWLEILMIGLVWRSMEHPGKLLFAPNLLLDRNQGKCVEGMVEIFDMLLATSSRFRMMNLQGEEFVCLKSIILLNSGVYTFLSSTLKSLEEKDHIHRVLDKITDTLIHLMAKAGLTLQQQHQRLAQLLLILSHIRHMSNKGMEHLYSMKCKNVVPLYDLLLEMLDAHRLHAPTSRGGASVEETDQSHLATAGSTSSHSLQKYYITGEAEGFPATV
# Assay: Binding affinity to human ERalpha expressed in yeast relative to estradiol
# Procedure, shortened: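 Yeast (Saccharomyces cerevisiae) estrogen screen expressing human ERα with estrogen-responsive sequences driving lac-Z. Compound aliquots dried into wells before assay. β-Galactosidase activity read as chlorophenol red β-D-galactopyranoside hydrolysis, absorbance 540 nm.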
row,SMILES,Activity
1,CC(=O)Oc1ccc(C(=O)O[C@H]2CC(C)=CC[C@@]3(C)CC[C@@](O)(C(C)C)[C@H]23)cc1,0.2%
2,COc1cc(CC(=O)O[C@H]2CC(C)=CC[C@@]3(C)CC[C@@](O)(C(C)C)[C@H]23)ccc1O,inactive
3,COc1cc(/C=C/C(=O)O[C@H]2CC(C)=CC[C@@]3(C)CC[C@@](O)(C(C)C)[C@H]23)ccc1O,inactive
4,CC1=CC[C@@]2(C)CC[C@@](O)(C(C)C)[C@@H]2[C@@H](OC(=O)/C=C/c2ccc(O)c(O)c2)C1,inactive
5,COc1ccc(C(=O)O[C@H]2CC(C)=CC[C@@]3(C)CC[C@@](O)(C(C)C)[C@H]23)cc1,< 0.0001%
6,COc1cc(/C=C/C(=O)O[C@H]2CC(C)=CC[C@@]3(C)CC[C@@](O)(C(C)C)[C@H]23)cc(OC)c1O,inactive
7,CC1=CC[C@@]2(C)CC[C@@](O)(C(C)C)[C@@H]2[C@@H](OC(=O)Cc2ccc(O)cc2)C1,< 0.0001%
8,CC1=CC[C@@]2(C)CC[C@@](O)(C(C)C)[C@@H]2[C@@H](OC(=O)c2ccccc2)C1,inactive
9,COc1cc(C(=O)O[C@H]2CC(C)=CC[C@@]3(C)CC[C@@](O)(C(C)C)[C@H]23)cc(OC)c1OC,inactive
10,CC1=CC[C@@]2(C)CC[C@@](O)(C(C)C)[C@@H]2[C@@H](OC(=O)/C=C/c2ccc(O)cc2)C1,< 0.0001%
11,COc1cc(C(=O)O[C@H]2CC(C)=CC[C@@]3(C)CC[C@@](O)(C(C)C)[C@H]23)ccc1O,inactive
12,CC1=CC[C@@]2(C)CC[C@@](O)(C(C)C)[C@@H]2[C@@H](OC(=O)CCc2ccc(O)cc2)C1,< 0.0001%
13,CC1=CC[C@@]2(C)CC[C@@](O)(C(C)C)[C@@H]2[C@@H](OC(=O)c2ccc(O)c(O)c2)C1,< 0.1%
14,CC1=CC[C@@]2(C)CC[C@@](O)(C(C)C)[C@@H]2[C@@H](OC(=O)CCc2ccc(O)c(O)c2)C1,inactive

# Molecular target: T1, Estrogen receptor (Homo sapiens)
# Assay: Displacement of [2,4,6,7-3H]estradiol from human recombinant ERalpha receptor
# Procedure, shortened: as §1
row,SMILES,Activity [%]
1,CC(=O)Oc1ccc(C(=O)O[C@H]2CC(C)=CC[C@@]3(C)CC[C@@](O)(C(C)C)[C@H]23)cc1,< 1
